Bioassay records from PubChem.
Rows were chosen to be rich in hits. Some 9.6% of all compounds tested hit in one or more screens of this group.
TNAP inh hi DEA – inhibitors of human TNAP at high phosphate acceptor concentration; AID 1135; P05186; 200,000 tested, 0.03% active; purified TNAP, CDP-star luminescence, 1 M DEA; inhibition, % at 20 µM;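 active means over 50% inhibition of tissue-nonspecific alkaline phosphatase at 20 µM in the single-dose screen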;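 further: plate controls were DMSO wells for no effect and EDTA-quenched wells as full inhibition for full effect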
Target sequence (P05186 whole entry, looked up): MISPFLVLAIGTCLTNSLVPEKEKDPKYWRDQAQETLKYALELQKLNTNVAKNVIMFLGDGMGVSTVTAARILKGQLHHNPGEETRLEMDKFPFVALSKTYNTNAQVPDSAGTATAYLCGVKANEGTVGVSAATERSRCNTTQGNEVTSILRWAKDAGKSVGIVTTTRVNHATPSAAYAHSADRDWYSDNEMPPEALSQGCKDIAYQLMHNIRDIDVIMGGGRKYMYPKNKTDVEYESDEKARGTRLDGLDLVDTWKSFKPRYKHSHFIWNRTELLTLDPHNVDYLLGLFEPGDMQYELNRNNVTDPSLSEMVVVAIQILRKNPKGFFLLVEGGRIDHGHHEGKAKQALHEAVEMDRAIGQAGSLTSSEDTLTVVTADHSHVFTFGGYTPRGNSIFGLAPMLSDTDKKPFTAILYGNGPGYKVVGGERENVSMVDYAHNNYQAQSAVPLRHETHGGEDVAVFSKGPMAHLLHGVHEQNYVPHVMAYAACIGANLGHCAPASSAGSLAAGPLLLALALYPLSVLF
bCat KO growth – beta-catenin-lacking colon tumor cell growth suppression | viability, % at 10 µM | 140,000 tested, 1.5% active | HCT116 beta-catenin knockout viability, CellTiter-Glo, 60 h; hits give low values | AID 818;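 active means viability at or under a set limit, the compound median less 4 SD, cut at about 6% in these data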;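 further: 0% = Hyamine 1622 control at 20 µM and 100% = untreated cell control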
TNAP inh noacc – inhibitors of human TNAP without phosphate acceptor; purified TNAP, CDP-star luminescence, 30 min; inhibition, % at 20 µM; 200,000 tested, 0.26% active;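 active means tissue-nonspecific alkaline phosphatase inhibition above about 50% at 20 µM in the single-dose screen, limit read from the data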;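 further: 0% = DMSO negative control and 100% = EDTA positive control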
L major viab – inhibitors of Leishmania major promastigote growth; Leishmania major promastigotes, resazurin fluorescence viability; inhibition, % at 10 µM; 200,000 tested, 9% active; AID 1063; in the data active means inhibition above about 50%;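 further: promastigotes grown with compound for 44 hours at 28 °C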
HCT116 PTEN-null – suppresses growth of cells with PTEN deletion; HCT116 PTEN-null viability, CellTiter-Glo, 60 h; hits give low values; viability, % at 10 µM; 140,000 tested, 1.2% active; AID 827;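 active means viability at or below a set limit, 4 SD under the median of all tested compounds, cut at about 3.7% in these data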;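 further: PTEN knockout HCT116 line with beta catenin targeted HCT116 as companion control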
TNAP act hi DEA – TNAP (human) activation, high acceptor. activation factor at 20 µM. P05186. 200,000 tested, under 10 active. AID 1136. purified TNAP, CDP-star luminescence, 1 M DEA, 30 min; hits give high values; 0 = EDTA background, 1 = DMSO-only activity;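 active means activation factor at least 2 at 20 µM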
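Control set: EDTA negative control, DMSO positive control / Assay system: human TNAP / Quantity: TNAP 1/800 final / Evaluation: TNAP activation factor scaled between EDTA and DMSO control wells / Measured by: luminescent substrate turnover signal / Compound dosing: one dose, 20 µM / Times: 30 min enzyme reaction at room temperature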
Starred values were filed as active, the others as inactive.

For CSCCC(NC(=O)c1ccccc1)C(=O)OCC(=O)Nc1ccc(C)c(Cl)c1 (stereo not given) the results were TNAP inh hi DEA -3, bCat KO growth 95, TNAP inh noacc -3, L major viab 24, HCT116 PTEN-null 95 and TNAP act hi DEA 1.
CN(C)C(CNc1ncnc2sc3c(c12)CCCC3)c1ccco1 (stereo not given) was read as TNAP inh hi DEA -2, TNAP inh noacc -13, L major viab 10 and TNAP act hi DEA 1.
`CC1CCCN(C/C=C/c2ccccc2[N+](=O)[O-])C1` (stereo not given) gave TNAP inh hi DEA -4, bCat KO growth 94, TNAP inh noacc -11, L major viab 88*, HCT116 PTEN-null 88 and TNAP act hi DEA 1.
Cc1ccc2c(c1)c1c(n2CC(O)Cn2c(C)nc3ccccc32)/C(=N\O)CCC1 (stereo not given) was read as TNAP inh hi DEA -4, bCat KO growth 39, TNAP inh noacc 1, L major viab 58*, HCT116 PTEN-null 34 and TNAP act hi DEA 1.
Screening CCOC(=O)C1=C(C)NC2=C(C(=O)c3ccccc32)C1c1cccnc1 (stereo not given) returned TNAP inh hi DEA 6, bCat KO growth 74, TNAP inh noacc -1, L major viab 82*, HCT116 PTEN-null 73 and TNAP act hi DEA 0.9.
For CC(C)(C)N(CC#CCC1(O)c2ccccc2-c2ccccc21)CCO the results were TNAP inh hi DEA -7, TNAP inh noacc -6, L major viab -2 and TNAP act hi DEA 1.1.
COc1ccc(-c2ccc(=O)n(CC(=O)N3CCN(c4ccccc4OC)CC3)n2)cc1 was read as L major viab 92*.
CC[n+]1c(C)n(-c2ccccc2)c2ccc(C(=O)OC)cc21 was read as TNAP inh hi DEA -4, TNAP inh noacc -9, L major viab -5 and TNAP act hi DEA 1.
For Cc1ccc(C)c(N(C(=O)CCC(=O)Nc2cc(C)on2)C(C(=O)NC2CCCC2)c2ccco2)c1 (stereo not given) the results were TNAP inh hi DEA -6, bCat KO growth 76, TNAP inh noacc 0, L major viab 90*, HCT116 PTEN-null 82 and TNAP act hi DEA 1.1.
CCN(CC)CCn1c(SCC(=O)NCCC2=CCCCC2)nc2c(sc3ccccc32)c1=O was read as TNAP inh hi DEA -1, TNAP inh noacc -20, L major viab 68* and TNAP act hi DEA 1.
For CCOc1ccc(N(CC(=O)N/N=C/c2cccnc2)S(C)(=O)=O)cc1 the results were TNAP inh hi DEA -3, TNAP inh noacc -10, L major viab 6 and TNAP act hi DEA 1.
CCC(C)(C)NC(=O)C(c1ccc(OC)cc1)N(Cc1ccco1)C(=O)CCC(=O)Nc1cc(C)on1 (stereo not given) was read as TNAP inh hi DEA -6, bCat KO growth 71, TNAP inh noacc -14, L major viab 96*, HCT116 PTEN-null 73 and TNAP act hi DEA 1.1.
For COc1ccc(-c2cc(C(=O)N/N=C/c3ccc4c(c3)OCO4)c3ccccc3n2)c(OC)c1 the results were TNAP inh hi DEA 0, bCat KO growth 68, TNAP inh noacc 0, L major viab 77*, HCT116 PTEN-null 59 and TNAP act hi DEA 1.
Screening CN(C1CCCC1)C1CCN(C(=O)CNC(=O)/C=C/c2cccc(C(F)(F)F)c2)CC1 returned TNAP inh hi DEA -2, TNAP inh noacc -7, L major viab 76* and TNAP act hi DEA 1.
For CCC(CC)NC(=O)c1cccc(NC(=O)C(C)C)c1 the results were TNAP inh hi DEA -3, bCat KO growth 91, TNAP inh noacc -8, L major viab -1, HCT116 PTEN-null 101 and TNAP act hi DEA 1.
Screening S=C(Nc1ccc(Br)cc1)N1CCN(C2CCCCC2)CC1 returned TNAP inh hi DEA -4, bCat KO growth 88, TNAP inh noacc -7, L major viab 88*, HCT116 PTEN-null 88 and TNAP act hi DEA 1.
For COCCNC(=S)N(C)C1(c2ccccc2Cl)CCCCC1=O (stereo not given) the results were TNAP inh hi DEA -7, TNAP inh noacc -5, L major viab 9 and TNAP act hi DEA 1.1.
`O=C1CSC(c2ccccc2F)N1CCN1CCCCC1` (stereo not given) gave TNAP inh hi DEA -7, bCat KO growth 94, TNAP inh noacc -13, L major viab 78*, HCT116 PTEN-null 96 and TNAP act hi DEA 1.1.
`Cc1ccccc1Nc1c(-c2ccccn2)nc2c(C)cccn12` gave TNAP inh hi DEA -7, TNAP inh noacc -5, L major viab 37 and TNAP act hi DEA 1.1.
For COc1ccc(/C=N/Nc2cc(N3CCCC3)nc(N3CCCC3)n2)cc1 the results were TNAP inh hi DEA 8, TNAP inh noacc -1, L major viab 95* and TNAP act hi DEA 0.9.
Screening CN(c1ccc(C(=O)NCCSCc2ccccc2)cc1)S(=O)(=O)c1ccccc1 returned TNAP inh hi DEA -8, bCat KO growth 91, TNAP inh noacc -11, L major viab 82*, HCT116 PTEN-null 91 and TNAP act hi DEA 1.1.
`CCCCCn1c(=NC(=O)c2ccco2)c(C(=O)OCC)cc2c(=O)n3ccccc3nc21` gave TNAP inh hi DEA 2, bCat KO growth 78, TNAP inh noacc -7, L major viab 49, HCT116 PTEN-null 76 and TNAP act hi DEA 1.
Nc1nonc1C(=O)NCCNCc1cc(Br)ccc1OCc1ccc(F)cc1 was read as TNAP inh hi DEA -5, bCat KO growth 22, TNAP inh noacc -9, L major viab -1, HCT116 PTEN-null 36 and TNAP act hi DEA 1.1.
For O=C(Cn1cnc2sc(-c3ccccc3)cc2c1=O)NCc1ccccc1 the results were TNAP inh hi DEA -6, bCat KO growth 2.1*, TNAP inh noacc -16, L major viab -4, HCT116 PTEN-null 2.2* and TNAP act hi DEA 1.1.
`NCCCC[C@@H]1NC(=O)c2cc([N+](=O)[O-])cc(I)c2SC[C@@H](C(=O)NCC(N)=O)NC(=O)CNC1=O` gave TNAP inh hi DEA -2, bCat KO growth 99, TNAP inh noacc -9, L major viab -6, HCT116 PTEN-null 93 and TNAP act hi DEA 1.
Screening CC(C)Oc1ccc(/C=N/NC(=O)C2CCCN2S(=O)(=O)c2ccc(Cl)cc2)cc1 (stereo not given) returned TNAP inh hi DEA -5, bCat KO growth 85, TNAP inh noacc -7, L major viab 60*, HCT116 PTEN-null 82 and TNAP act hi DEA 1.1.
COc1ccc(OC)c(C(=O)COC(=O)c2ccc(C)o2)c1 was read as TNAP inh hi DEA -4, bCat KO growth 89, TNAP inh noacc 4, L major viab -9, HCT116 PTEN-null 96 and TNAP act hi DEA 1.
For CC(=O)OCC12COC3c4ccccc4OC(C)(CC1C)C3C2C (stereo not given) the results were TNAP inh hi DEA -3, TNAP inh noacc 10, L major viab 22 and TNAP act hi DEA 1.
Screening C=CCn1c(-c2ccc(C)cc2)nc2ccccc21 returned TNAP inh hi DEA -8, bCat KO growth 97, TNAP inh noacc -16, L major viab 87*, HCT116 PTEN-null 97 and TNAP act hi DEA 1.1.
